# Compound activity as filed in PubChem BioAssay.
# UBC13 inh – inhibitors of human UBC13 polyubiquitin chain formation; P61088; TR-FRET; inhibition, % at 20 µM; 330,000 tested, 0.47% active; AID 485273; in the data active = inhibition above about 45%, passing the limit was not always enough
# PREPL inhibitor – human PREPL enzyme inhibition; inhibition, % at 5.96 µM; Q4J6C6; AID 2751; 320,000 tested, 0.68% active; recombinant PREPL, fluorescence polarization activity-based probe; in the data active = inhibition above about 43%
# MEKK2mut PB1 HTS – signal of MEK5 binding to mutant human MEKK2 PB1 domain; bead flow cytometry, Alexa488-MEK5 binding to MEKK2 mutant; percent response, % at 10 µM; 290,000 tested, 0.35% active; AID 1530; in the data active = percent response above about 24%, passing the limit was not always enough
# MEKK2wt PB1 HTS – raises or lowers MEK5 binding to wildtype human MEKK2 PB1 domain. Q9Y2U5. bead flow cytometry, Alexa488-MEK5 binding to MEKK2 WT; actives lie on both sides. binding response (% of control), % at 10 µM. 290,000 tested, 1.1% active. AID 1531; in the data active = binding response below about 67% or above about 130%
# Apaf1 inhib – blocks human Apaf-1 apoptosome activity. O14727. inhibition, % at 20 µM. 330,000 tested, 0.71% active. reconstituted apoptosome caspase-3 activity, DEVD-Rh110 fluorescence; active = inhibition of at least 40% at 20 µM
#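 System: reconstituted apoptosome with Apaf-1, cytochrome c, caspase-9, procaspase-3, dATP; Signal: Rh110 fluorescence intensity; Schedule: 30 min compound preincubation, 50 min activation, room temperature; Reagent: cytochrome c trigger plus (Z-DEVD)2-Rh110 caspase-3 substrate.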
# MEKK3 PB1 HTS – raises or lowers MEK5 binding to the human MEKK3 PB1 domain | Q99759 | bead-based flow cytometry, Alexa488-MEK5 binding to MEKK3; actives lie on both sides; 0 = blocked by unlabeled MEK5, 100 = vehicle | binding response (% of control), % at 10 µM | 290,000 tested, 1.4% active;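 active = binding response more than 3 SD above or below the average of its plate-row segment, actives on both sides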;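 note: Alexa488 bead fluorescence after subtracting the streptavidin-only scavenger bead signal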
# Target sequence (Q99759 whole entry, looked up, the tested form may be a part): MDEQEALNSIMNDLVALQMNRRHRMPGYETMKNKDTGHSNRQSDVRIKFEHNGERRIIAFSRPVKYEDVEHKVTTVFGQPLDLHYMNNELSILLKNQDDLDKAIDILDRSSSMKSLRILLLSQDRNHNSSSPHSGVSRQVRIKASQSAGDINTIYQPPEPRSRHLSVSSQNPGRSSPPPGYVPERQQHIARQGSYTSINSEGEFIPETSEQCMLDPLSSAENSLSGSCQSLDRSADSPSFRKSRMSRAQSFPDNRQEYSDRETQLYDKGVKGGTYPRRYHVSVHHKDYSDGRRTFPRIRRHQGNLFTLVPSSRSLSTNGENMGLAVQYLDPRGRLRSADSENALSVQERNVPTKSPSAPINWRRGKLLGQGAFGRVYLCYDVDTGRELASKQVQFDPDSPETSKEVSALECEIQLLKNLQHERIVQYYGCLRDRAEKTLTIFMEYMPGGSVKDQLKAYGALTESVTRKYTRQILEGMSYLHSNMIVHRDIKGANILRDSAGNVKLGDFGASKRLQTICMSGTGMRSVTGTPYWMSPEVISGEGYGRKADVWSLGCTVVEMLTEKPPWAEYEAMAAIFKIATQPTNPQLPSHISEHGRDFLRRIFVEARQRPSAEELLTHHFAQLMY
# A number is an active result; - = inactive; . = no result given; [ ] = another dose, or the depositor's remark. Sampled rows, rich in hits. Any-hit rate of the full collection: about 3.1%.
SMILES,UBC13 inh,PREPL inhibitor,MEKK2mut PB1 HTS,MEKK2wt PB1 HTS,Apaf1 inhib,MEKK3 PB1 HTS
O=S(=O)(Nc1ccc(N2CCCCC2)cc1)c1ccc(F)cc1F,-,-,-,-10,-,-
CSc1nc2nc(C)c(CCC(=O)OCC(=O)Nc3ccc(F)cc3)c(C)n2n1,-,.,.,.,-,.
CC(C)(C)C(=O)/C=c1\s/c(=C\c2ccc(-c3ccc([N+](=O)[O-])cc3)o2)c(=O)n1CC(=O)NC(N)=O,-,-,396.0,241.0,-,-
Cc1ccccc1Nc1cc2ccccc2c(=O)[nH]1,-,-,-,-,95.8,-
CC(=O)Nc1cccc(NC(=O)CSc2nnc3ccc(-c4cccnc4)nn23)c1,-,-,.,.,-,.
Cc1ccc([N+](=O)[O-])c(OCCCN2CCC(Cc3ccccc3)CC2)c1,.,-,-,143.0,.,-
Oc1c(/C=C/C=C/C=Nc2ccccc2)sc(=S)n1Cc1ccccc1,-,-,-,.,-,21[inhibitor]
Cc1ccc(-n2c(-c3ccc(Br)cc3)c[n+]3c2CCc2ccc4cccnc4c2-3)cc1,.,-,-,153.0,.,-
COC(CNC(=O)C1CCN(C(=O)c2cc3oc(C)cc3n2Cc2c(F)cccc2Cl)CC1)OC,-,-,-,-,-,-
CCOC(=O)c1c(NC(=O)c2ccco2)sc2c1CCCC2,-,-,-,-,-,-
CC(=O)Nc1ccc(C(=O)NC(C)c2ccc(-n3ccnc3)cc2)cc1 (centres undefined),-,-,-,-,-,-
COc1cc(CN2CCN(c3cccc(C)c3C)CC2)cc([N+](=O)[O-])c1O,-,-,242.0,212.0,-,-
CC(=O)Oc1c(-c2ccc(Br)o2)oc2ccccc2c1=O,-,-,-,-,-,-
COc1ccc(C(=O)OCC(=O)NC2CCCCCCC2)cc1OC,-,-,.,.,-,.
Cc1ccc(-n2nc(C)c(C(=O)O)n2)c(C)c1,-,-,-,-,-,-
COc1ccc(N=C2O/C(=C/c3sc(=S)n(CC4CCCO4)c3O)N=C2C#N)cc1 (centres undefined),-,-,-,33.0,-,-
O=C1c2ccccc2-c2c1nc1c([n+]2[O-])CCCC1,-,-,-,-,41.6,-
Cc1ccc2sc(N(CCN(C)C)C(=O)c3ccc4ccccc4c3)nc2c1C,-,-,-,161.0,-,-
CC(=O)Nc1ccc(S(=O)(=O)NCC(=O)OCC(=O)N2CCCCCC2)cc1,-,-,.,.,-,.
c1ccc(CNc2nc(-c3ccccc3)nc3ccccc23)cc1,-,-,-,-,-,-
CC(=O)c1c(C)[nH]c(C(=O)CN2CCN(S(=O)(=O)c3ccccc3[N+](=O)[O-])CC2)c1C,-,-,.,.,-,.
Cn1c(=O)c2cc(S(=O)(=O)NC(Cc3ccccc3)C(=O)NCc3ccco3)ccc2n(C)c1=O (centres undefined),-,-,-,-,-,-
CCCc1cc(=O)oc2cc(OCC(=O)NCCCn3ccnc3)c(Cl)cc12,-,-,-,-,-,-
O=S(=O)(c1ccccc1)c1nnn2c1nc(NC1CCN(Cc3ccccc3)CC1)c1ccccc12,-,-,32.0,146.0,-,-
CC(Nc1cccc2ccccc12)C(=O)N/N=C/c1ccc([N+](=O)[O-])cc1 (centres undefined),-,-,-,-,-,-
SMILES,UBC13 inh,PREPL inhibitor,MEKK2mut PB1 HTS,MEKK2wt PB1 HTS,Apaf1 inhib,MEKK3 PB1 HTS
Cc1ccc2nc(N(CCN(C)C)C(=O)c3cc(Cl)sc3Cl)sc2c1,-,-,-,-,-,-
NC(=O)c1ccc(NC(=O)C2CCCC2)cc1,-,-,-,-,-,-
Cc1cc(/C=C\c2ccc3cc(N(C)C)ccc3[n+]2C)c(C)n1-c1ccccc1,-,-,.,.,43,.
Cc1ccc(OCCC(=O)OCC(=O)N2CCN(S(=O)(=O)c3ccc(C)cc3)CC2)cc1,-,-,.,.,-,.
CCOc1ccc(NCc2cccn2-c2nnc(N3CCC(C(=O)NCCCN4C(C)CCCC4C)CC3)s2)cc1 (centres undefined),-,-,25,152,-,-
COCCCNC(=O)CN(c1cc(Cl)ccc1OC)S(=O)(=O)c1ccc(C)c([N+](=O)[O-])c1,-,-,-,-,-,-
CC1(C)N=C(N)N=C(N)N1c1ccc(OCCCOc2ccccc2)c(Cl)c1,.,-,46,165,.,-
CN(C)[C@@H]1C(=O)C(C(=O)NCN2CCCC2)=C(O)[C@@]2(O)C(=O)C3=C(O)c4c(O)cccc4[C@@](C)(O)C3CC12 (some centres undefined),.,.,-,26[inhibitor],.,-
O=C(COC(=O)c1ccc(O)cc1O)Nc1ncc(Cl)cc1Cl,-,-,.,.,-,.
O=C(NCc1cccnc1)c1csc2c1CCCC2,-,-,-,-,-,-
CC(=O)N(C)c1ccc(NC(=S)NC(=O)/C=C/c2ccco2)cc1,-,-,-,-,-,-
NC(=O)c1cc(N)ccc1N1CCCC1,-,-,-,-,44,-
O=C(NCCCN1CCCC1)C1CCN(C(=O)c2cc3sccc3n2Cc2ccc(F)cc2)CC1,-,-,28.0,168.0,-,-
Cc1onc(C(=O)Nc2ccccc2C(F)(F)F)c1[N+](=O)[O-],-,-,-,0.0[inhibitor],-,1.0[inhibitor]
CCOc1ccc(C2CC(c3ccccc3)Nc3nc(N)nn32)cc1 (centres undefined),-,-,-,-,-,-
CC(=O)CCc1ccc(OCC(O)CNC2CCCc3ccccc32)cc1 (centres undefined),-,-,-,-,65.0,-
COc1cccc(NC(=O)C(C)N2C(=O)c3ccccc3C2=O)c1 (centres undefined),-,-,-,-,-,-
CC(C)N1CCC2(CC1)C(C#N)=C(N)NC(S)=C2C#N,-,49.2,-,-,-,-
COc1ccc(CCN=Cc2c(C)[nH]n(-c3ccc([N+](=O)[O-])cc3)c2=O)cc1OC,-,-,-,-,-,-
CCN(CC(=O)Nc1ccc(Br)cc1)CC(=O)Nc1cc(C)on1,-,.,.,.,-,.
CC1CCN(CCCOc2ccc(Cl)cc2Br)CC1,-,-,-,-,-,-
Cc1cccc2cc3c(N)c(C(=O)N4CCc5ccccc54)sc3nc12,-,-,-,30.0,-,-
CC1(C)CC(=O)/C(=C\c2cccc([N+](=O)[O-])c2)C(C)(C)N1,-,-,-,-,-,132.0
C#CCOCCOCCOCCNc1nc(N2CCN(C(=O)[C@H]([C@@H](C)O)n3cc(CCCCN)nn3)CC2)nc(N2CCN(C(=O)[C@H](CCCCN)n3cc(CCC(=O)O)nn3)CC2)n1,-,-,.,.,-,.
